The values that follow come from ChEMBL document CHEMBL2424653, “Crystal structures of hereditary vitamin D-resistant rickets-associated vitamin D receptor mutants R270L and W282R bound to 1,25-dihydroxyvitamin D3 and synthetic ligands” (J Med Chem, 2013).

Changes are numbered by the printed parent chain. “And” between values parts separate entries of the source, which are not always exact repeats. Equal values may be shown once. The source made the active and inactive calls. No cut-off for these calls is given here.

Test [1] deals with T1, Vitamin D3 receptor (Homo sapiens), P11473 [R274L].
T1 sequence (whole entry): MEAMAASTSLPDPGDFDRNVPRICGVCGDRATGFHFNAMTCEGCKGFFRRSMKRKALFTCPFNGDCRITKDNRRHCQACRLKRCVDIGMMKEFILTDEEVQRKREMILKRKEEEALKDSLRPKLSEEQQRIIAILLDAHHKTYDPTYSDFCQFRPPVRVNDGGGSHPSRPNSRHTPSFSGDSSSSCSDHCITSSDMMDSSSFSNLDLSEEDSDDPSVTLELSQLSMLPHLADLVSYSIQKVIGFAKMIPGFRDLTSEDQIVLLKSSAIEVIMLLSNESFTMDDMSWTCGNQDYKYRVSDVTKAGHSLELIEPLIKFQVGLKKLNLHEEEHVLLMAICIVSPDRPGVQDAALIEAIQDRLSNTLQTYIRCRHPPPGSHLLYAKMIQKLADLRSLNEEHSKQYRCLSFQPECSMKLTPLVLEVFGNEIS
In words: Agonist activity at human full length VDR R274L mutant expressed in COS7 cells after 24 rs by luciferase reporter gene assay. The class given is cell-based. As to conditions: COS-7. The method in brief: (§1)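 COS-7 cells grown in DMEM with 5% FCS, seeded at 2 × 10^4 per well. After 24 h, lipofected with mutant full-length hVDR expression plasmid, SPPx3-TK-Luc reporter (three mouse osteopontin VDRE copies) and sea pansy luciferase internal control. Medium changed after 4 h to 5% charcoal-treated FCS. Next day, ligand or ethanol vehicle added for 24 h. Lysate firefly luciferase normalized to the internal control. Triplicate.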

Test [2] shares this test system. In words: Transactivation of human full length VDR R274L mutant expressed in COS7 cells after 24 rs by luciferase reporter gene assay relative to 1,25(OH)2D3. Type of test: cell-based. As to conditions: COS-7. The method in brief: as §1
(In general: A reporter such as luciferase makes a cellular process visible.)

Test [3] has as its target T2, Vitamin D3 receptor (Rattus norvegicus) (UniProt P13053).
T2 sequence (whole entry): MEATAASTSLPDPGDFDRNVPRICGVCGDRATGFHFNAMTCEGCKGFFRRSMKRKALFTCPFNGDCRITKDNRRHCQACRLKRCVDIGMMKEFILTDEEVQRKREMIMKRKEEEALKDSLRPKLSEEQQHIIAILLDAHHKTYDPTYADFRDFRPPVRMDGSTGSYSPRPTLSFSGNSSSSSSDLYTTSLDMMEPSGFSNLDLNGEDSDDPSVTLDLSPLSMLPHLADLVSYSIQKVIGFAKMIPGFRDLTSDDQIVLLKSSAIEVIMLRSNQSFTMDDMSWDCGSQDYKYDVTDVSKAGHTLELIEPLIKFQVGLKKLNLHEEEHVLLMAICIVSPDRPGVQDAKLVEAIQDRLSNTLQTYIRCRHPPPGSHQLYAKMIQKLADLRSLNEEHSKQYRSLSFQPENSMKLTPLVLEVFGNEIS
As to conditions: 5 mM.

Test [4] relates to T3, Vitamin D3 receptor (Rattus norvegicus), P13053 [R270L].
T3 sequence (whole entry): T2 sequence (whole entry) with R270L
As to conditions: 5 mM.

Test [5] concerns T4, Vitamin D3 receptor (Rattus norvegicus), P13053 [W282R].
T4 sequence (whole entry): T2 sequence (whole entry) with W282R
Particulars: 5 mM.

Test [6] has as its target T5, Vitamin D3 receptor (Homo sapiens) (UniProt P11473).
T5 sequence (whole entry): T1 sequence (whole entry) with L274R
In words: Agonist activity at human full length VDR W282R mutant expressed in COS7 cells after 24 rs by luciferase reporter gene assay. The class given is cell-based. As to conditions: COS-7. The method in brief: as §1

Turning to `C[C@H](CCCC(C)(C)O)[C@H]1CC[C@H]2/C(=C/C=C3/C[C@@H](O)[C@@](C)(O)[C@H](OCCO)C3)CCC[C@]12C`, the result in test [1] was inactive.

For the molecule `CCC(O)(CC)CS[C@@H](C)C1=CC[C@H]2/C(=C/C=C3C[C@@H](O)C(=CCO)[C@H](O)C3)CCC[C@]12C`, the fold change (FC) in test [2] was 130 and 46.

Consider `C[C@H](CCCC(C)(C)O)[C@H]1CC[C@H]2/C(=C/C=C3/C[C@@H](O)C[C@H](OCCO)C3)CCC[C@]12C`, for which, in test [1], the outcome was Active.

Consider `C[C@H](CCCC(C)(C)O)[C@H]1CC[C@H]2/C(=C/C=C3/C[C@@H](O)C[C@H](OCCCCO)C3)CCC[C@]12C`, for which the result in test [1] was Active.

For `C[C@H](CCCC(C)(C)O)[C@H]1CC[C@H]2/C(=C/C=C3/C[C@@H](O)[C@@](C)(O)[C@H](OCCCCO)C3)CCC[C@]12C`, the result in test [1] was inactive.

On to `C[C@H](CCCC(C)(C)O)[C@H]1CC[C@H]2/C(=C/C=C3/C[C@@H](O)[C@@](C)(O)[C@H](OCCCO)C3)CCC[C@]12C`, for which the result in test [1] was inactive.

By ΔTm is commonly meant the change in melting temperature against a reference sample. Consider `C=C1/C(=C\C=C2/CCC[C@]3(C)[C@@H]([C@H](C)CCCC(C)(C)O)CC[C@@H]23)C[C@@H](O)C[C@@H]1O`, for which the ΔTm in test [3] stood at 8.4 °C; in test [4], 2.5 °C; in test [5], 0.1 °C.

Consider `C=CC[C@@H]1CC[C@]2(C)[C@@H]([C@H](C)CCCC(C)(C)O)CC[C@H]2/C1=C/C=C1C[C@@H](O)C(=CCO)[C@H](O)C1`, for which the outcome in test [6] was inactive.

Take `CCCC[C@@H]1CC[C@]2(C)[C@@H]([C@H](C)CCCC(C)(C)O)CC[C@H]2/C1=C/C=C1C[C@@H](O)C[C@H](O)C1`: in test [6], the result was inactive.

In the case of `C[C@H](CCCC(C)(C)O)[C@H]1CC[C@H]2/C(=C/C=C3C[C@@H](O)C(=CCO)[C@H](O)C3)[C@H](CCCO)CC[C@]12C`, in test [6], the outcome was inactive.
